In ChEMBL document CHEMBL1144241, “Deuterium isotope effects for the oxidation of 1-methyl-3-phenyl-3-pyrrolinyl analogues by monoamine oxidase B” (Bioorg Med Chem, 2008):

What was measured:
[1] = Metabolic stability in (R)-deprenyl pre-inactivated baboon liver mitochondrial fraction assessed as pyrrolyl oxidation product at 50 uM after 10 mins by HPLC analysis; format: ADME, Papio
[2] = test system: Papio; experiment: Activity of baboon liver mitochondrial MAOB by HPLC/UV analysis
In short: (§1)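 Enzyme source was baboon liver mitochondria (no MAO-A inactivation), at 0.15 mg protein/mL in 100 mM sodium phosphate, pH 7.4. Substrate oxalate salts were tested at eight concentrations, 12.5–2000 µM, for 10 min at 37 °C, then stopped with trichloroacetic acid and centrifuged. Pyrrolyl products were measured by HPLC-UV at 270 nm against calibration curves. Initial rates were fitted to Michaelis–Menten, in triplicate, mean ± SEM.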

[3] = test system: Papio; experiment: Activity of baboon liver mitochondrial MAOB per mg of mitochondria by HPLC/UV analysis; in short: as §1
[4] = test system: Papio; experiment: Activity of baboon liver mitochondrial MAOB per mg of mitochondria assessed as oxidation of 1-methyl-3-(4-fluorophenyl-3-pyrroline by HPLC/UV analysis; details: tested as the 2H-labelled form
In short: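 Baboon liver mitochondrial fraction as MAO-B source (no MAO-A activity; protein by Bradford), 0.15 mg protein/mL, in 100 mM sodium phosphate pH 7.4. Substrate as oxalate salt at eight concentrations, 12.5–2000 µM. Incubated 10 min at 37 °C; stopped with trichloroacetic acid. Pyrrolyl product quantified by HPLC-UV at 270 nm against calibration curve. Triplicates; Michaelis–Menten fit for Km and Vmax (nmol/min-mg mitochondria).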

[5] = test system: Papio; experiment: Deuterium isotope effect on Vmax/Km for baboon liver mitochondrial MAOB assessed as oxidation of 1-methyl-3-(4-fluorophenyl-3-pyrroline by HPLC/UV analysis; details: tested as the 2H-labelled form
[6] = test system: Papio; experiment: Activity of baboon liver mitochondrial MAOB per mg of mitochondria assessed as oxidation of 1-methyl-3-phenyl-3-pyrroline by HPLC/UV analysis; details: tested as the 2H-labelled form; in short: as §1
[7] = test system: Papio; experiment: Ratio of Vmax to Km for baboon liver mitochondrial MAOB assessed as oxidation of 1-methyl-3-phenyl-3-pyrroline by HPLC/UV analysis; details: tested as the 2H-labelled form; in short: as §1
[8] = Metabolic stability in (R)-deprenyl pre-inactivated baboon liver mitochondrial fraction assessed as oxidation to 1-methyl-3-phenylpyrrole; format: ADME, Papio

SMILES: [2H]C1=C(c2ccccc2)C([2H])([2H])N(C)C1([2H])[2H]
- Activity [1]: 2.6%

SMILES: CN1CC=C(c2ccc(F)cc2)C1
- Km [2]: 87.2 µM
- Km ([2]; tested as the 2H-labelled form): 73.8 µM
- Vmax [3]: 15.7 nmol/min
- Vmax ([3]; tested as the 2H-labelled form): 3.96 nmol/min
- D(Km) isotope effect [4]: 1.19
- D(Vmax) isotope effect [4]: 3.98
- D(Vmax/Km) isotope effect [5]: 3.37

SMILES: CN1CC=C(c2ccccc2)C1
- Km [2]: 118 µM
- Km ([2]; tested as the 2H-labelled form): 157 µM
- Vmax [3]: 9.07 nmol/min
- Vmax ([3]; tested as the 2H-labelled form): 2.11 nmol/min
- Km [6]: 0.8 µM
- Vmax [6]: 4.29 nmol/min
- Vmax/Km [7]: 5.71 nmol/min.µM
- Activity [8]: 8.4%
